Experimental data taken from paper PMC2888972 (Molecular cancer therapeutics, 2009).
Read-outs that look alike come from different tables or passages of the source.

Legend:
Caki-1 cancer = assay: Growth inhibition assay; format: cell-based, human; settings: for efficacy (maximum growth inhibition observed): 1 to 12.5 µmol/L; for EC50: read-out: potency (EC50, concentration needed to induce half maximal efficacy)
Method in brief: (§1)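 Stock is 0.01 mol/L in DMSO, kept at −20°C under subdued light. Cells get 1–12.5 µmol/L or equal-volume DMSO, in triplicate, for 48 h. Growth index is mean treated OD over mean control OD, plotted against concentration. Maximal inhibition comes by nonlinear regression from plots of 2–3 independent experiments.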

HK-2 normal = assay: Growth inhibition assay; format: cell-based, human; settings: 48 h; for efficacy (maximum growth inhibition observed): 1 to 12.5 µmol/L; for EC50: read-out: potency (EC50, concentration needed to induce half maximal efficacy)
Method in brief: as §1

786-O cancer = assay: Growth inhibition assay; format: cell-based, human; settings: for efficacy (maximum growth inhibition observed): 48 h, 1 to 12.5 µmol/L; for EC50: read-out: potency (EC50, concentration needed to induce half maximal efficacy), 48 h
Method in brief: as §1

TA98 = assay: Bacterial mutation; settings: positive control 1 µg/plate, −S9
RTC91696 normal = assay: Growth inhibition assay; format: cell-based, human; settings: RTC91696 normal, 48 h, single experiments
WP2 uvrA = assay: Bacterial mutation
TA1535 = assay: Bacterial mutation; settings: positive control 5 µg/plate, +S9

Row | SMILES | efficacy (maximum growth inhibition observed) (Caki-1 cancer; Caki-1 cancer, 48 h) | EC50 (Caki-1 cancer; Caki-1 cancer, 48 h) | efficacy (maximum growth inhibition observed) (HK-2 normal; HK-2 normal) | EC50 (HK-2 normal; HK-2 normal) | efficacy (maximum growth inhibition observed) (786-O cancer) | EC50 (786-O cancer) | other results
1 | COC(=O)c1cccc(NC(=S)Nc2ccc3c(c2)C(C)(C)CC(C)(C)S3)c1 [SHetD5] | 34.10% ± 1.20% | 7.22 ± 0.25 µM | 47.97% ± 1.00% | 4.96 ± 0.25 µM | 41.80% ± 16.91% | 5.14 ± 0.7 µM | –
2 | O=[N+]([O-])c1ccc2c(c1)Cc1ccccc1-2 [2NF, reference compound] | – | – | – | – | – | – | number of revertant colonies, Mean (TA98): 108
3 | COC(=O)c1ccc(NC(=S)Nc2ccc3c(c2)C(C)(C)CC(C)(C)S3)cc1 [SHetD4] | 38.67% ± 1.50% | 7.56 ± 0.15 µM | 43.67% ± 0.44% | 7.42 ± 0.2 µM | 44.55% ± 17.56% | 5.08 ± 0.71 µM | efficacy (maximum growth inhibition observed) (RTC91696 normal; 1 to 12.5 µmol/L): 37.74% ± 6.61%; EC50 (RTC91696 normal; read-out: potency (EC50, concentration needed to induce half maximal efficacy)): 5.36 ± 0.6 µM
4 | Nc1ccc2cc3ccccc3cc2c1 [2AA, reference compound] | – | – | – | – | – | – | number of revertant colonies, Mean (WP2 uvrA; positive control 0.5 µg/plate, −S9): 594; number of revertant colonies, Mean (WP2 uvrA; positive control 15 µg/plate, +S9): 145; number of revertant colonies, Mean (TA1535): 324
5 | CC1=C(/C=C/C(C)=C/C=C/C(C)=C/C(=O)O)C(C)(C)CCC1 [t-RA, trans-retinoic acid, reference compound] | 6.46% ± 9.40% | – | 15.81% ± 0.47% | – | 0.00% ± 1.43% | – | EC50 (Caki-1 cancer; Homo sapiens, CAKI-1, 48 h): 4.64 ± 1.14 µM; EC50 (HK-2 normal; Homo sapiens): 6.28 ± 2.19 µM
